Assay results gathered from unrelated publications.
Protocols differ between the studies behind these lines. Converted amounts (≈) assume the structure as drawn.

SMILES	organism	assay	system	conditions	measurement	value
O=C1C(=O)c2cccnc2-c2ncccc21	Angiostrongylus cantonensis	parasite motility	–	24 h, larva	EC50	25.6 µM
C=C[C@]1(C)C[C@@H](OC(=O)CS[C@@H]2C[C@H]3CC[C@@H](C2)N3C)[C@]2(C)[C@H](C)CC[C@]3(CCC(=O)[C@H]32)[C@@H](C)[C@@H]1O	Staphylococcus aureus	microbial growth	MSSA	clinical isolate	MIC90	0.0625 µg/mL (≈ 0.121 µM)
CCOC(=O)/C=C1/SC(N/N=C/c2c(-c3ccc(F)cc3)nc3ncccn23)=NC1=O	Escherichia coli	microbial growth, well diffusion	ATCC25922	100 µg/mL	inhibition zone	10 mm
CC1(C)S[C@@H]2[C@H](NC(=O)[C@H](N)c3ccccc3)C(=O)N2[C@H]1C(=O)O	Micrococcus luteus	microbial growth, broth dilution	ATCC4698	43 h	MIC	0.5 µg/mL (≈ 1.43 µM)
CN[C@H](CC(C)C)C(=O)N[C@H]1C(=O)N[C@@H](CC(N)=O)C(=O)N[C@H]2C(=O)N[C@H]3C(=O)N[C@H](C(=O)N[C@H](C(=O)O)c4cc(O)cc(O)c4-c4cc3ccc4O)[C@H](O)c3ccc(c(Cl)c3)Oc3cc2cc(c3O[C@@H]2O[C@H](CO)[C@@H](O)[C@H](O)[C@H]2O[C@H]2C[C@](C)(N)[C@H](O)[C@H](C)O2)Oc2ccc(cc2Cl)[C@H]1O	Staphylococcus aureus	microbial growth, agar dilution	ATCC29213	–	MIC	1 µg/mL (≈ 0.69 µM)
CCS(=O)(=O)Oc1cc(C=NNC(=O)CSc2nc3c(C)cccc3c(=O)n2-c2ccccc2)ccc1OC	Staphylococcus aureus	microbial growth, well diffusion	MRSA	20 µg/mL	inhibition zone	3 mm
O=C(O)c1cn(C2CC2)c2cc(N3CCNCC3)c(F)cc2c1=O	Escherichia coli	microbial growth, well diffusion	ATCC25922	100 µg/mL	inhibition zone	35 mm
CCCS(=O)(=O)Oc1ccc(C=NNC(=O)CSc2nc3c(C)cccc3c(=O)n2-c2ccccc2)cc1	Staphylococcus aureus	microbial growth, well diffusion	MRSA	20 µg/mL	inhibition zone	2 mm
OC(Cn1cncn1)(Cn1cncn1)c1ccc(F)cc1F	Alternaria solani	microbial growth, broth dilution	–	–	MIC	16 µg/mL (≈ 52.2 µM)
